Laboratory results taken from ChEMBL document CHEMBL3994666 (ACS Med Chem Lett, 2017).
Values after ≈ are worked out from the molar mass of the structure shown. Active and inactive are the calls of the source. The calls are words filed in the database; no cut-off is given here.

Legend:
Mus musculus [1] = experiment: In vivo inhibition of LMP7 in Balb/c mouse assessed as residual activity in blood at 2 mg/kg, iv administered as single bolus dose using 10% EtOH/25% PEG300 formulation after 1 hr by ELISA relative to control; type: functional
In short: (§1)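 Mice dosed intravenously at nominal doses. Blood collected 1 h later and proteasome active-site activity (LMP2, LMP7, β5) measured by ProCISE subunit-specific ELISA. Expressed as % activity remaining relative to control.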

PBMC [2] = experiment: Anti-inflammatory activity in human PBMC assessed as inhibition of LPS-induced Il-1b production pretreated for 1 hr followed by LPS stimulation measured after 20 hrs; type: functional, cell-based
[3] = Solubility of the compound in phosphate buffer at pH 7.2 at 10 mg/ml after 24 hrs by UV-HPLC method; type: physicochemical
In short: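 Solubility measured at pH 7.2. Values are mean ± SD, n = 2.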

PBMC [4] = experiment: Anti-inflammatory activity in human PBMC assessed as inhibition of LPS-induced IL-8 production pretreated for 1 hr followed by LPS stimulation measured after 20 hrs; type: functional, cell-based
PBMC [5] = experiment: Anti-inflammatory activity in human PBMC assessed as inhibition of LPS-induced IL-6 production pretreated for 1 hr followed by LPS stimulation measured after 20 hrs; type: functional, cell-based
[6] = Stability in human liver S9 fraction assessed as compound remaining at 1 uM incubated for 90 mins in absence of NADPH by LC-MS/MS analysis; type: ADME, tissue-based; conditions: read-out: Stability
In short: (§2)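 Compound incubated with liver S9 fraction for 90 min without NADPH. Values are mean ± SD, n ≥ 3.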

PBMC [7] = experiment: Anti-inflammatory activity in human PBMC assessed as inhibition of LPS-induced IL-12/23 p40 production pretreated for 1 hr followed by LPS stimulation measured after 20 hrs; type: functional, cell-based
Mus musculus [8] = experiment: In vivo inhibition of LMP2 in Balb/c mouse assessed as residual activity in blood at 2 mg/kg, iv administered as single bolus dose using 10% EtOH/25% PEG300 formulation after 1 hr by ELISA relative to control; type: functional; in short: as §1
[9] = target: T1, Proteasome subunit beta type-9 (Homo sapiens, UniProt P28065); experiment: Inhibition of LMP2 in human MOLT4 cell lysate after 1 hr by ELISA
T1 sequence (P28065 whole entry): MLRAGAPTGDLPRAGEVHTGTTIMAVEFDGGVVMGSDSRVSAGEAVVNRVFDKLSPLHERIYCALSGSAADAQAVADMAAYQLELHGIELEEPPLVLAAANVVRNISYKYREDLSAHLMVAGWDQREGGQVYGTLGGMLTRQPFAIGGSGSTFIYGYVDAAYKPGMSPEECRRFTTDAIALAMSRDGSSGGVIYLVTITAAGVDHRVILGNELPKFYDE
In short: (§3)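 ProCISE subunit-specific ELISA of proteasome catalytic active sites in cell lysate. Values are mean ± SD, n ≥ 2.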

[10] = target: T2, Proteasome subunit beta type-8 (Homo sapiens, UniProt P28062); experiment: Inhibition of LMP7 in human MOLT4 cell lysate after 1 hr by ELISA; in short: as §3
T2 sequence (P28062 whole entry): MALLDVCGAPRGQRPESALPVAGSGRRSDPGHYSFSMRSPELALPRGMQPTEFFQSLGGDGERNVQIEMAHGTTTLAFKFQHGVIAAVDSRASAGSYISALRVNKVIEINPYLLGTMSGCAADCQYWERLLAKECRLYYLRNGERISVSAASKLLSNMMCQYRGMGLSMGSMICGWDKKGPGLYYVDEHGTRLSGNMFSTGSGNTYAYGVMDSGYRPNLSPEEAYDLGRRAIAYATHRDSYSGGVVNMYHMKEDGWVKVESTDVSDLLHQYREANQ

Mus musculus [11] = experiment: In vivo inhibition of proteasome beta5 in Balb/c mouse assessed as residual activity in blood at 2 mg/kg, iv administered as single bolus dose using 10% EtOH/25% PEG300 formulation after 1 hr by ELISA relative to control; type: functional; in short: as §1
PBMC [12] = experiment: Anti-inflammatory activity in human PBMC assessed as inhibition of LPS-induced TNF-alpha production pretreated for 1 hr followed by LPS stimulation measured after 20 hrs; type: functional, cell-based
PBMC [13] = experiment: Anti-inflammatory activity in human PBMC assessed as inhibition of LPS-induced GMCSF production pretreated for 1 hr followed by LPS stimulation measured after 20 hrs; type: functional, cell-based
[14] = Stability in Sprague-Dawley rat liver S9 fraction assessed as compound remaining at 1 uM incubated for 90 mins in absence of NADPH by LC-MS/MS analysis; type: ADME, tissue-based; conditions: read-out: Stability; in short: as §2
[15] = target: T3, Proteasome subunit beta type-10 (Homo sapiens, UniProt P40306); experiment: Inhibition of MECL1 in human MOLT4 cell lysate after 1 hr by ELISA
T3 sequence (P40306 whole entry): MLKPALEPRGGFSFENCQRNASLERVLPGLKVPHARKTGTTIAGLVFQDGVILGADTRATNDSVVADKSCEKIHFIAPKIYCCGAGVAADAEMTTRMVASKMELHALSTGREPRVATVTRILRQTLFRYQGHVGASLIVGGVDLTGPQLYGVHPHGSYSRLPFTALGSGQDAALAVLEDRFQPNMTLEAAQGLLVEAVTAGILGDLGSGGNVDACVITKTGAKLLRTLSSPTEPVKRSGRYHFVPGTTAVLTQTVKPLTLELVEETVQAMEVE

PBMC [16] = experiment: Cytotoxicity against human PBMC assessed as decrease in cell viability by CellTiter-Glo assay; type: cell-based
In short: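 PBMC viability read out with CellTiter-Glo. IC50 derived from the viability signal.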

[17] = Stability in Balb/c mouse liver S9 fraction assessed as compound remaining at 1 uM incubated for 90 mins in absence of NADPH by LC-MS/MS analysis; type: ADME, tissue-based; conditions: read-out: Stability; in short: as §2
[18] = target: T4, Proteasome Macropain subunit MB1 (Homo sapiens, UniProt P28074); experiment: Inhibition of proteasome beta5 in human MOLT4 cell lysate after 1 hr by ELISA; in short: as §3
T4 sequence (P28074 whole entry): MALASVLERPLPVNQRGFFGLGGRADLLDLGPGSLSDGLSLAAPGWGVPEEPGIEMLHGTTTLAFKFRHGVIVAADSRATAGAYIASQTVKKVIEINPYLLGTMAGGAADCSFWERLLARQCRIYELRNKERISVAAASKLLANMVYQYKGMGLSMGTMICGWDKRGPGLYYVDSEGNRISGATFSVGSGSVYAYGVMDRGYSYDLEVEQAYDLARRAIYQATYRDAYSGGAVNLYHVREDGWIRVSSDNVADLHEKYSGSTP

Mus musculus [19] = experiment: In vivo inhibition of LMP2 in Balb/c mouse assessed as residual activity in blood at 1 mg/kg, iv administered as single bolus dose using PEG300/WFI formulation after 1 hr by ELISA relative to control; type: functional; in short: as §1
Mus musculus [20] = experiment: In vivo inhibition of LMP7 in Balb/c mouse assessed as residual activity in blood at 1 mg/kg, iv administered as single bolus dose using PEG300/WFI formulation after 1 hr by ELISA relative to control; type: functional; in short: as §1
Mus musculus [21] = experiment: In vivo inhibition of proteasome beta5 in Balb/c mouse assessed as residual activity in blood at 1 mg/kg, iv administered as single bolus dose using PEG300/WFI formulation after 1 hr by ELISA relative to control; type: functional; in short: as §1
Mus musculus [22] = experiment: In vivo inhibition of LMP2 in Balb/c mouse heart at >1 mg/kg, iv administered as single bolus dose using 10% EtOH/25% PEG300 formulation after 1 hr by ELISA relative to control; type: functional
Mus musculus [23] = experiment: In vivo inhibition of LMP2 in Balb/c mouse kidney at >1 mg/kg, iv administered as single bolus dose using 10% EtOH/25% PEG300 formulation after 1 hr by ELISA relative to control; type: functional
Mus musculus [24] = experiment: In vivo inhibition of LMP2 in Balb/c mouse liver at >1 mg/kg, iv administered as single bolus dose using 10% EtOH/25% PEG300 formulation after 1 hr by ELISA relative to control; type: functional
Mus musculus [25] = experiment: In vivo inhibition of LMP7 in Balb/c mouse assessed as residual activity in blood at 1 mg/kg, iv administered as single bolus dose using 10% EtOH/25% PEG300 formulation after 1 hr by ELISA relative to control; type: functional; in short: as §1
Mus musculus [26] = experiment: In vivo inhibition of LMP2 in Balb/c mouse brain at >1 mg/kg, iv administered as single bolus dose using 10% EtOH/25% PEG300 formulation after 1 hr by ELISA; type: functional, organism-based
Mus musculus [27] = experiment: In vivo inhibition of LMP2 in Balb/c mouse assessed as residual activity in blood at 1 mg/kg, iv administered as single bolus dose using 10% EtOH/25% PEG300 formulation after 1 hr by ELISA relative to control; type: functional; in short: as §1
Mus musculus [28] = experiment: In vivo inhibition of proteasome beta5 in Balb/c mouse assessed as residual activity in blood at 1 mg/kg, iv administered as single bolus dose using 10% EtOH/25% PEG300 formulation after 1 hr by ELISA relative to control; type: functional; in short: as §1

Compound | IC50 (PBMC [2]) | solubility at 24 h [3] | IC50 (PBMC [4]) | IC50 (PBMC [5]) | remaining at 1.5 h, 1 µM [6] | IC50 (PBMC [7]) | IC50 [9] | IC50 [10] | IC50 (PBMC [12]) | IC50 (PBMC [13]) | remaining at 1.5 h, 1 µM [14] | IC50 [15] | IC50 (PBMC [16]) | remaining at 1.5 h, 1 µM [17] | IC50 [18] | further results
COc1ccc(C[C@H](NC(=O)c2cccc(=O)[nH]2)C(=O)N[C@@H](Cc2ccccc2)C(=O)[C@@]2(C)CO2)cc1 | > 25 µM | 166 µg/mL (≈ 0.33 mM) | > 25 µM | > 15.8 µM | 1.1% | > 5.6 µM | 0.14 µM | 4.81 µM | > 25 µM | > 25 µM | 8% | > 250 µM | > 25 µM | 0.4% | 18.2 µM | Activity (Mus musculus [1]): 98.3%; Activity (Mus musculus [8]): 83%; Activity (Mus musculus [11]): 90.7%
COc1ccc(C[C@H](NC(=O)[C@H](C)NC(=O)CN2CCOCC2)C(=O)N[C@@H](Cc2ccccc2)C(=O)[C@@]2(C)CO2)cc1 | 1.47 µM | 461 µg/mL (≈ 0.794 mM) | 1.11 µM | 0.24 µM | 8.6% | 0.12 µM | – | – | 0.56 µM | 0.22 µM | 23.3% | – | 3.4 µM | 106% | – | Activity (Mus musculus [19]): 95%; Activity (Mus musculus [20]): 65.3%; Activity (Mus musculus [21]): 99.8%
C[C@H](NC(=O)c1cccc(=O)[nH]1)C(=O)N[C@@H](Cc1ccccc1)C(=O)[C@@]1(C)CO1 | – | 7520 µg/mL (≈ 18.9 mM) | – | – | 25.3% | – | 0.112 µM | 44.6 µM | – | – | 58.8% | > 250 µM | – | 85.1% | 42.5 µM | –
C[C@]1(C(=O)[C@H](Cc2ccccc2)NC(=O)[C@H](CO)NC(=O)c2cccc(=O)[nH]2)CO1 | > 25 µM | 6640 µg/mL (≈ 16.1 mM) | > 25 µM | > 19.2 µM | 81.5% | > 9.7 µM | 0.051 µM | 4.27 µM | > 25 µM | > 25 µM | 92.3% | > 250 µM | > 25 µM | 90.9% | 6.89 µM | inhibition (INH) (Mus musculus [22]): >50%; inhibition (INH) (Mus musculus [23]): >50%; inhibition (INH) (Mus musculus [24]): >50%; Activity (Mus musculus [25]): 102.5%; inhibition (Mus musculus [26]): inactive; Activity (Mus musculus [27]): 31.1%; Activity (Mus musculus [28]): 101.7%
